# TRPC4 act – TRPC4 (mouse) channel activation. HEK293 TRPC4beta/mu-opioid, Fluo4 calcium fluorescence; stronger effect = higher value. B-score at 10 µM. 310,000 compounds, 0.49% hits. AID 2237;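 active = B-score above 5 SD of library B-scores, and initial fluorescence ratio not above library mean plus 5 SD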;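 note: positive B-score marks a calcium rise read as TRPC4 activation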
#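 Incubation: 45 min room-temperature Fluo4 loading, 110 s read / System: HEK293 cells stably co-expressing mouse TRPC4beta and mu-opioid receptor / Signal: Fluo4 fluorescence, kinetic / Control set: buffer (low) and maximal DAMGO (high) / Measure: integrated baseline-normalised fluorescence ratio, converted to per-well B score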
# TRPC6 act – activates the mouse TRPC6 cation channel; 310,000 compounds, 0.13% hits; HEK293-TRPC6 membrane potential dye fluorescence; stronger effect = higher value; B-score at 10 µM;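 active = B-score of the integrated fluorescence ratio above library mean plus 3 SD, and starting fluorescence ratio within library mean plus 5 SD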;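 note: higher score means more depolarization so channel activation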
# TRPC4 inh – inhibitors of mouse TRPC4 channel. Q9QUQ5. 300,000 compounds, 0.39% hits. HEK293 TRPC4beta/mu-opioid, DAMGO-evoked Fluo4 calcium flux; stronger effect = lower value. AID 2247. B-score at 10 µM;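 active = B-score over 3 SD under the library average, no early fluorescence shift, positive overall ratio signal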
#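 Material: HEK293 cells with stable TRPC4beta plus mu-opioid receptor expression; probe or stimulus: DAMGO in two steps, submaximal then maximal; technique: Fluo4 calcium fluorescence by kinetic imaging, 5 s 1 Hz baseline; measure: integrated fluorescence ratio relative to baseline, converted to per-well B score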
# TRPC4 PAM – allosteric potentiators of mouse TRPC4 channel; Q9QUQ5; HEK293 TRPC4beta/mu-opioid, DAMGO EC20, Fluo-4 Ca2+ flux; stronger effect = higher value; B-score at 10 µM; 310,000 compounds, 0.42% hits; AID 2227;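 active = B-score of calcium response area above 5 SD of library B-scores, with initial fluorescence ratio within 5 SD of library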;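 note: B-score of integrated fluorescence ratio over time as area under calcium response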
# TRPC6 inh – inhibitors of mouse TRPC6 channel. Q61143. B-score at 10 µM. HEK293-TRPC6, membrane potential dye, ACh-evoked depolarization; stronger effect = lower value. AID 2553. 310,000 compounds, 1.1% hits;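 active = B-score under library mean minus 3 SD, initial fluorescence not abnormally high, positive integrated signal ratio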;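 note: B-score derived from integrated fluorescence ratio over the kinetic read; more negative B-score means stronger inhibition of depolarization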
# TRPC4 sel inh 2 – mouse TRPC4 off-target activity of TRPC6 inhibitors, second screen. shares compounds with TRPC6 inh. HEK293 TRPC4/MOR, membrane potential dye fluorescence; channel activated by saturating DAMGO dose. inhibition, % at 10 µM. 920 compounds, 42% hits. AID 2776;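 active = compounds whose fluorescence signal differed from control wells by over 3 SD, either direction, in both duplicate plates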
# TRPC4 spec – mouse TRPC4 off-target activity of TRPC6 inhibitors | shares compounds with TRPC6 inh | HEK293 TRPC4/mu-opioid, membrane potential fluorescence | activity change, negative = inhibition, % at 10 µM | 920 compounds, 61% hits | AID 2777;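 active = rise or fall in signal beyond 3 SD of buffer-only wells in both replicate plates, either sign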;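 note: integrated kinetic ratio of fluorescence range over baseline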
# HEK293 MPD ctr 2-1 – second counter-screen for TRPC6 inhibitors: parental HEK293 cells. shares compounds with TRPC6 inh. 920 compounds, 31% hits. signal change vs control, % at 10 µM. parental HEK293 membrane potential dye fluorescence; maximal acetylcholine challenge after compound addition;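 active = membrane potential signal moving either way by over 3 SD of the maximum-effect control, in both duplicate plates, meaning non-specific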
# HEK293 MPD ctr-1 – parental HEK293 nonspecific activity of TRPC6 inhibitors. shares compounds with TRPC6 inh. membrane potential signal change, % at 10 µM. 920 compounds, 60% hits. parental HEK293 membrane potential dye fluorescence;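 active = membrane potential signal shifting up or down by more than 3 SD of buffer-only wells, on both duplicate plates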
# HEK293 MPD ctr-2 – counter-screen for TRPC6 modulators: effect in parental HEK293 cells | shares compounds with TRPC6 inh | membrane potential dye fluorescence | membrane potential signal change, % at 10 µM | 2,400 compounds, 51% hits;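 active = membrane potential signal moves up or down beyond 5 SD from buffer-only wells, on both duplicate plates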
# HEK293 MPD ctr 2-2 – second check of TRPC6 modulator effects in parental HEK293 cells; shares compounds with TRPC6 inh; membrane potential dye fluorescence; after compound, maximal acetylcholine stimulation; inhibition, % at 10 µM; 2,400 compounds, 14% hits; AID 488926;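 active = membrane potential signal drops by more than 5 SD from the mean control signal, in both duplicate plates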;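 note: plate controls were acetylcholine ECmax control wells for no effect and buffer only wells for full effect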
# TRPC4/MOR mod – tests whether TRPC6 modulators also affect mouse TRPC4; shares compounds with TRPC6 inh; HEK293 TRPC4/mu-opioid, membrane potential fluorescence; percent change from control (negative = decrease, positive = increase), % at 10 µM; 2,400 compounds, 69% hits;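 active = membrane potential signal moved up or down beyond 5 SD of buffer control wells, in both duplicate plates, actives on both sides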;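 note: plate controls were assay buffer wells for no effect and DAMGO maximal-effect wells for full effect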
# TRPC4 ctr inh 2 – second check of whether TRPC6 modulators also affect mouse TRPC4; inhibition, % at 10 µM; 2,400 compounds, 55% hits; shares compounds with TRPC6 inh; AID 488928; HEK293 TRPC4/mu-opioid, membrane potential dye fluorescence; stimulated with maximal-effect DAMGO;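 active = drop in membrane potential signal beyond 5 SD of the control wells in both duplicate plates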;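 note: TRPC4 counter screen for TRPC6 hits run under conditions tuned for TRPC6 not TRPC4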
# TRPC6 inh conf – mouse TRPC6 inhibitor confirmation. shares compounds with TRPC6 inh. HEK293-TRPC6, membrane potential dye, ACh-evoked depolarization. inhibition, % at 10 µM. 3,300 compounds, 43% hits;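 active = fluorescence ratio falls more than 5 SD below the full-stimulation control mean, in both duplicate runs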;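 note: integrated fluorescence ratio of peak minus minimum over baseline after agonist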
# TRPC6 act conf – confirmation of mouse TRPC6 activators; shares compounds with TRPC6 inh; HEK293-TRPC6 membrane potential dye fluorescence, FDSS; activation, % at 10 µM; 2,800 compounds, 11% hits; AID 488961;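 active = ratio signal rise beyond 5 SD above unstimulated control wells' mean, seen in both duplicate runs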;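 note: plate controls were buffer EC0 wells for no effect and acetylcholine ECmax response for full effect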
# * marks the source's active call; other numbers are inactive results; i = inactive; / = no result shown; + = active, no number. Hits are enriched below; roughly 2.3% of the tested compounds scored in any of these assays.
SMILES,TRPC4 act,TRPC6 act,TRPC4 inh,TRPC4 PAM,TRPC6 inh,HEK293 MPD ctr-2,HEK293 MPD ctr 2-2,TRPC4/MOR mod,TRPC4 ctr inh 2,TRPC6 inh conf,TRPC6 act conf,others
CC(C)Cc1ccc(C2=CSC3=NCCN23)cc1,i,i,i,i,-5.8*,94%*,i,i,55%*,48%*,/,
CCC(C)(C)NC(=O)C(c1cccn1C)N(C(=O)Cn1nnc2ccccc21)c1ccc(OC)cc1OC (configuration not stated),i,12*,i,i,-8.1*,124%*,i,44%*,41%*,38%*,68%*,
O=C(COC(=O)CNC(=O)c1ccccc1)Nc1nc(-c2ccccc2)cs1,i,i,i,i,i,/,/,/,/,/,/,
CC(C)(C)c1cc(C(=S)N2CCN(CCO)CC2)cc(C(C)(C)C)c1O,i,i,i,i,i,/,/,/,/,/,/,
COc1ccc(CCNC(=O)c2cc3c(=O)n4ccccc4nc3n(CCCN3CCOCC3)c2=N)cc1,i,i,i,i,-7.4*,/,/,/,/,i,i,TRPC4 sel inh 2=i;TRPC4 spec=i;HEK293 MPD ctr 2-1=-64%*;HEK293 MPD ctr-1=i
CN(C)c1ccc(C(C(=O)NC2CCCCC2)N(Cc2ccco2)C(=O)c2snc(C(N)=O)c2N)cc1 (configuration not stated),i,i,i,i,i,/,/,/,/,/,/,
N#Cc1ccc(C2=NC(C(F)(F)F)(C(F)(F)F)c3c(n(Cc4ccco4)c(=O)[nH]c3=O)N2)cc1,i,i,i,i,-8.3*,/,/,/,/,i,i,TRPC4 sel inh 2=i;TRPC4 spec=-12%*;HEK293 MPD ctr 2-1=i;HEK293 MPD ctr-1=-128%*
Cc1cc(N2CCN(c3cccc(C(F)(F)F)c3)CC2)n2ncnc2n1,i,i,i,i,i,/,/,/,/,/,/,
Cc1ccc(-c2c[n+](Cc3cccc(Cl)c3)c3n2CCC3)cc1,i,i,-6*,i,-5.1*,-147%*,i,-24%*,84%*,i,i,
CCOC(=O)c1ccc(NC(=O)CC2COc3ccccc3O2)cc1 (configuration not stated),i,i,i,i,-7.4*,/,/,/,/,i,i,TRPC4 sel inh 2=i;TRPC4 spec=i;HEK293 MPD ctr 2-1=i;HEK293 MPD ctr-1=i
Cc1ccc(S(=O)(=O)NCCC(=O)OCC(=O)N(Cc2ccccc2)C(C)(C)C)cc1,i,i,i,i,i,/,/,/,/,/,/,
CCOc1ccc(OCc2ccc(C(=O)OCc3ccccn3)o2)cc1,i,i,i,i,-6*,i,i,11%*,i,i,i,
Cc1cc(C)cc(NC(=O)CN2CCC(NC(=O)c3ccccc3F)CC2)c1,i,i,i,i,i,/,/,/,/,/,/,
Nc1nc(N2CCN(C(=O)c3ccco3)CC2)nc2ccccc12,i,i,i,i,-7.5*,/,/,/,/,i,i,TRPC4 sel inh 2=i;TRPC4 spec=-23%*;HEK293 MPD ctr 2-1=i;HEK293 MPD ctr-1=-412%*
Cc1c(O)c(CN(C)C)cc2c1oc(=O)c1ccccc12,i,i,i,i,-5.2*,-126%*,i,-28%*,i,i,i,
CCn1c(N2CCN(S(=O)(=O)c3ccccc3)CC2)nc2ccccc21,i,i,i,i,i,/,/,/,/,/,/,
COc1cccc(CNC2CCCCCCC2)c1OC,i,i,i,i,-7.2*,/,/,/,/,62%*,/,TRPC4 sel inh 2=75%*;TRPC4 spec=23%*;HEK293 MPD ctr 2-1=39%*;HEK293 MPD ctr-1=9.3%*
CCCCN1C=CC(=C2N=c3cccc([N+](=O)[O-])c3=N2)C=C1,i,i,i,i,-5.6*,-132%*,78%*,-20%*,49%*,58%*,i,
CCOc1ccc(-n2c(SCC(N)=O)nc3sc4c(c3c2=O)CCN(C)C4)cc1,i,i,i,i,i,/,/,/,/,/,/,
COc1cc(/C=C2/C(=O)NN(c3ccc(Cl)c(Cl)c3)C2=O)cc([N+](=O)[O-])c1O,i,i,i,i,i,/,/,/,/,/,/,
COc1ccc(NC2SC(=O)N(C)C2=O)cc1 (configuration not stated),i,i,i,i,i,/,/,/,/,/,/,
Cc1scc2c1N(C(=O)CN1CCN(C)CC1)c1ccccc1NC2=O,i,i,i,i,-6.5*,i,86%*,i,i,78%*,i,
Cc1nn(-c2ccccc2)c(C)c1NC(=O)COC(=O)c1cc(Br)ccc1O,i,i,i,i,i,/,/,/,/,/,/,
CCOc1ccc(CN(C)C(=O)CNC(=O)c2ccc3ccccc3c2)cc1OC,i,i,i,i,i,/,/,/,/,/,/,
COc1ccc(Nc2nc(NCC3CCCO3)c3ccccc3n2)c(OC)c1 (configuration not stated),i,i,-6*,i,-9.8*,/,/,/,/,75%*,i,TRPC4 sel inh 2=48%*;TRPC4 spec=-16%*;HEK293 MPD ctr 2-1=i;HEK293 MPD ctr-1=-223%*
COC(=O)CCC(=O)OC1(C)C(=O)C=C2C=C(C3CC3)N(CCc3c[nH]c4ccccc34)C=C2C1=O (configuration not stated),i,i,i,i,-7.2*,/,/,/,/,i,i,TRPC4 sel inh 2=i;TRPC4 spec=i;HEK293 MPD ctr 2-1=i;HEK293 MPD ctr-1=i
CCN(CC)CC(=O)N1c2ccccc2Sc2ccccc21,i,i,i,i,i,/,/,/,/,/,/,
Cc1cccc(NS(=O)(=O)c2cccc(C(=O)N3CCN(c4ccccn4)CC3)c2)c1,i,i,i,i,-10*,/,/,/,/,79%*,/,TRPC4 sel inh 2=i;TRPC4 spec=2.7%*;HEK293 MPD ctr 2-1=220%*;HEK293 MPD ctr-1=1.3%*
